How the values were obtained:
SNU1 = experiment: Antiproliferative activity against human SNU1 cells after 10 days; type: functional, cell-based; settings: SNU1, 240 h
G-401 = experiment: Antiproliferative activity against human G-401 cells after 10 days; type: functional, cell-based; settings: G-401, 240 h
Method in brief: (§1)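 10-day 2D proliferation screen of a broad cancer cell panel (about 240 lines, Eurofins Oncopanel). All lines were mycoplasma negative and STR verified. Compounds were dosed up to a top concentration of 10 μM or 25 μM, depending on the inhibitor. Anti-proliferative IC50 values are the average of three biological replicates.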

DU-145 = experiment: Antiproliferative activity against human DU-145 cells after 10 days; type: functional, cell-based; settings: DU-145, 240 h; method in brief: as §1
JEG-3 = experiment: Antiproliferative activity against human JEG-3 cells after 10 days; type: functional, cell-based; settings: JEG-3, 240 h
Method in brief: (§2)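 Cell lines run in the Eurofins Oncopanel broad cancer panel, all mycoplasma-negative and STR-verified. Cells were exposed to a compound concentration series in a 10-day proliferation assay, and an anti-proliferative IC50 was derived. Values are the mean of three biological replicates.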

CHP-212 = experiment: Antiproliferative activity against human CHP-212 cells after 10 days; type: functional, cell-based; settings: CHP-212, 240 h
Method in brief: (§3)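 Tested as part of a 240-line cancer cell panel (Eurofins Oncopanel); all lines were mycoplasma-negative and STR-verified. Cells were exposed to a compound concentration series in 2D culture for 10 days. The highest concentration was 10 μM or 25 μM, depending on the inhibitor. Antiproliferative IC50 was derived from the mean of three biological replicates.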

SW13 = experiment: Antiproliferative activity against human SW13 cells after 10 days; type: functional, cell-based; settings: SW13, 240 h
BeWo = experiment: Antiproliferative activity against human BeWo cells after 10 days; type: functional, cell-based; settings: 240 h; method in brief: as §3
SK-UT-1 = experiment: Antiproliferative activity against human SK-UT-1 cells after 10 days; type: functional, cell-based; settings: SK-UT-1, 240 h
Hs-578T = experiment: Antiproliferative activity against human Hs 578T cells after 10 days; type: functional, cell-based; settings: 240 h; method in brief: as §1
U-87 MG = experiment: Antiproliferative activity against human U-87MG cells after 10 days; type: functional, cell-based, U-87MG ATCC; settings: 240 h
ST486 = experiment: Antiproliferative activity against human ST486 cells after 10 days; type: functional, cell-based; settings: ST486, 240 h
[1] = Antiproliferative activity against human MT-3 cells after 10 days; type: functional, cell-based; settings: MT-3, 240 h
Method in brief: (§4)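 Broad cancer cell line panel (Eurofins Oncopanel, about 240 lines; mycoplasma negative, STR verified) grown in 2D culture and exposed to compound in a 10-day proliferation assay. The top concentration was 10 μM for the SMYD2 inhibitor series and 25 μM for the SMYD3 inhibitor. The proliferative IC50 is taken from concentration-response data, each value the mean of three biological replicates.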

JAR = experiment: Antiproliferative activity against human JAR cells after 10 days; type: functional, cell-based; settings: 240 h; method in brief: as §4
[2] = Antiproliferative activity against human KPL-1 cells after 10 days; type: functional, cell-based; settings: KPL-1, 240 h; method in brief: as §4
HEC-1-A = experiment: Antiproliferative activity against human HEC-1-A cells after 10 days; type: functional, cell-based; settings: 240 h; method in brief: as §1
T98G = experiment: Antiproliferative activity against human T98G cells after 10 days; type: functional, cell-based; settings: 240 h
[3] = Antiproliferative activity against human BC1 cells after 10 days; type: functional, cell-based; settings: BC1, 240 h; method in brief: as §3
[4] = Antiproliferative activity against human SK-N-BE(2)-C cells after 10 days; type: functional, cell-based; settings: 240 h
COLO 201 = experiment: Antiproliferative activity against human COLO201 cells after 10 days; type: functional, cell-based; settings: COLO 201, 240 h; method in brief: as §1
BXPC-3 = experiment: Antiproliferative activity against human BXPC-3 cells after 10 days; type: functional, cell-based; settings: BXPC-3, 240 h; method in brief: as §3
NCI-H295R = experiment: Antiproliferative activity against human NCI-H295R cells after 10 days; type: functional, cell-based; settings: 240 h; method in brief: as §4
LS-1034 = experiment: Antiproliferative activity against human LS1034 cells after 10 days; type: functional, cell-based; settings: LS-1034, 240 h; method in brief: as §4
MIA PaCa-2 = experiment: Antiproliferative activity against human Mia PaCa-2 cells after 10 days; type: functional, cell-based; settings: MIA PaCa-2, 240 h; method in brief: as §4
[5] = Antiproliferative activity against human TE 381.T cells after 10 days; type: functional, cell-based; settings: 240 h
HuCCT-1 = experiment: Antiproliferative activity against human HuCCT-1 cells after 10 days; type: functional, cell-based; settings: HuCCT-1, 240 h; method in brief: as §1
Capan-2 = experiment: Antiproliferative activity against human Capan2 cells after 10 days; type: functional, cell-based; settings: Capan-2, 240 h; method in brief: as §1
SW 954 = experiment: Antiproliferative activity against human SW 954 cells after 10 days; type: functional, cell-based; settings: SW 954, 240 h
Y79 = experiment: Antiproliferative activity against human Y79 cells after 10 days; type: functional, cell-based; settings: Y79, 240 h
SW-403 = experiment: Antiproliferative activity against human SW403 cells after 10 days; type: functional, cell-based; settings: SW-403, 240 h
SK-MEL3 = experiment: Antiproliferative activity against human SK-MEL3 cells after 10 days; type: functional, cell-based; settings: SK-MEL3, 240 h
BHT-101 = experiment: Antiproliferative activity against human BHT-101 cells after 10 days; type: functional, cell-based; settings: BHT-101, 240 h; method in brief: as §3
Daudi = experiment: Antiproliferative activity against human Daudi cells after 10 days; type: functional, cell-based; settings: 240 h; method in brief: as §1
NCI-H441 = experiment: Antiproliferative activity against human NCI-H441 cells after 10 days; type: functional, cell-based; settings: NCI-H441, 240 h; method in brief: as §4
Hs746T = experiment: Antiproliferative activity against human Hs746T cells after 10 days; type: functional, cell-based; settings: 240 h; method in brief: as §1
ARH-77 = experiment: Antiproliferative activity against human ARH-77 cells after 10 days; type: functional, cell-based; settings: ARH-77, 240 h; method in brief: as §3
BT-549 = experiment: Antiproliferative activity against human BT-549 cells after 10 days; type: functional, cell-based; settings: BT-549, 240 h; method in brief: as §3
NCI-H520 = experiment: Antiproliferative activity against human NCI-H520 cells after 10 days; type: functional, cell-based; settings: NCI-H520, 240 h; method in brief: as §4
THP-1 = experiment: Antiproliferative activity against human THP-1 cells after 10 days; type: functional, cell-based; settings: THP-1, 240 h
COLO-320-HSR = experiment: Antiproliferative activity against human COLO 320HSR cells after 10 days; type: functional, cell-based; settings: 240 h; method in brief: as §3
MDA-MB-453 = experiment: Antiproliferative activity against human MDA-MB-453 cells after 10 days; type: functional, cell-based; settings: MDA-MB-453, 240 h; method in brief: as §2
OVCAR-3 = experiment: Antiproliferative activity against human OVCAR-3 cells after 10 days; type: functional, cell-based; settings: OVCAR-3, 240 h; method in brief: as §4
SW1417 = experiment: Antiproliferative activity against human SW1417 cells after 10 days; type: functional, cell-based; settings: SW1417, 240 h
Hs 695T = experiment: Antiproliferative activity against human Hs 695T cells after 10 days; type: functional, cell-based; settings: 240 h; method in brief: as §1
[6] = test system: KATO III stomach cancer cell line; experiment: Antiproliferative activity against human KATO III cells after 10 days; type: functional, cell-based; settings: 240 h; method in brief: as §4
A-431 = experiment: Antiproliferative activity against human A-431 cells after 10 days; type: functional, cell-based; settings: A-431, 240 h; method in brief: as §3
NCI-H69 = experiment: Antiproliferative activity against human NCI-H69 cells after 10 days; type: functional, cell-based; settings: NCI-H69, 240 h; method in brief: as §4
MDA-MB-436 = experiment: Antiproliferative activity against human MDA-MB-436 cells after 10 days; type: functional, cell-based; settings: MDA-MB-436, 240 h; method in brief: as §4
ES-2 = experiment: Antiproliferative activity against human ES2 cells after 10 days; type: functional, cell-based; settings: ES-2, 240 h; method in brief: as §1
Caov-3 cell line = experiment: Antiproliferative activity against human Caov-3 cells after 10 days; type: functional, cell-based; settings: Caov-3, 240 h; method in brief: as §1

Compound `Cc1cn(CCN2CCN(c3ccccc3-c3cc(C#N)cc(C(=O)NCCCN4CCCC4)c3)CC2)c2ccccc12` has an IC50 (SNU1) of 1190 nM, an IC50 (G-401) of 905 nM and an IC50 (DU-145) of 4130 nM. It also gave an IC50 (JEG-3) of 1500 nM, an IC50 (CHP-212) of 2100 nM and an IC50 (SW13) of 2680 nM. For the same compound, the IC50 (BeWo) was 2880 nM, the IC50 (SK-UT-1) was 1410 nM and the IC50 (Hs-578T) was 6140 nM. It also gave an IC50 (U-87 MG) of 2850 nM, an IC50 (ST486) of 955 nM and an IC50 [1] of 1240 nM. The IC50 (JAR) was 2880 nM, the IC50 [2] was 3430 nM and the IC50 (HEC-1-A) was 1050 nM. The IC50 (T98G) was 5870 nM, the IC50 [3] was 3650 nM and the IC50 [4] was 3310 nM. It also gave an IC50 (COLO 201) of 1060 nM, an IC50 (BXPC-3) of 2870 nM and an IC50 (NCI-H295R) of 4840 nM. For the same compound, the IC50 (LS-1034) was 2900 nM, the IC50 (MIA PaCa-2) was 2030 nM and the IC50 [5] was 1990 nM. The IC50 (HuCCT-1) was 1240 nM, the IC50 (Capan-2) was 1570 nM and the IC50 (SW 954) was 4070 nM. For the same compound, the IC50 (Y79) was 3530 nM, the IC50 (SW-403) was 3120 nM and the IC50 (SK-MEL3) was 1390 nM. For the same compound, the IC50 (BHT-101) was 1430 nM, the IC50 (Daudi) was 857 nM and the IC50 (NCI-H441) was 5630 nM. It also gave an IC50 (Hs746T) of 4290 nM, an IC50 (ARH-77) of 780 nM and an IC50 (BT-549) of 3290 nM. For the same compound, the IC50 (NCI-H520) was 2700 nM, the IC50 (THP-1) was 2860 nM and the IC50 (COLO-320-HSR) was 2740 nM. It also gave an IC50 (MDA-MB-453) of 1500 nM, an IC50 (OVCAR-3) of 3950 nM and an IC50 (SW1417) of 3230 nM. It also gave an IC50 (Hs 695T) of 6650 nM, an IC50 [6] of 1390 nM and an IC50 (A-431) of 6350 nM. For the same compound, the IC50 (NCI-H69) was 2740 nM, the IC50 (MDA-MB-436) was 3030 nM and the IC50 (ES-2) was 1320 nM. The IC50 (Caov-3 cell line) was 2600 nM.

From ChEMBL document CHEMBL5674880 (PLoS One, 2018)
